STAT1 activator – STAT1 signaling activators, primary screen, cell-based, HTS, luciferase reporter. NIH 3T3 STAT1-luciferase reporter, IFN-gamma, luminescence; 100% = IFN-gamma alone, no compound. activation (% of control), % at 5.5 µM. actives 2.6% (n = 200,000). AID 932, 2007;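 active = activation above the screen-wide mean activation plus 3 SD, cut at about 130% in these data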
STAT1 inh – STAT1 signaling inhibitors, primary screen, cell-based, HTS, luciferase reporter; NIH 3T3 STAT1-luciferase reporter, IFN-gamma, luminescence; inhibition, % at 5.5 µM; actives 0.35% (n = 200,000);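 active = inhibition above a set limit, the mean inhibition across all tested compounds plus 3 SD, cut at about 34% in these data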
STAT3 inh-1 – IL-6 driven STAT3 reporter inhibitors, primary screen, U3A cells, luciferase, luminescence, MLSCN library; inhibition, % at 5.5 µM; AID 862, 2007; IL-6 STAT3-luciferase reporter; host cell line lacks STAT1; actives 0.89% (n = 190,000);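 active = inhibition above the mean inhibition across all screened compounds plus 3 SD, cut at about 44% in these data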
STAT3 activator – IL-6 driven STAT3 reporter potentiators, primary screen, U3A cells, luciferase, luminescence, MLSCN library; IL-6 STAT3-luciferase reporter; 100% = signal with IL-6 EC80 alone; activation (% of control), % at 5.6 µM; actives 0.91% (n = 190,000); AID 871, 2007;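 active = activation above the screen-wide mean of compound activation plus 3 SD, cut at about 130% in these data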
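Detection: reporter luminescence signal / Assay system: STAT1-lacking human U3A cells, STAT3 luciferase reporter / Incubation: compound pre-incubation 1 h before IL-6, then 6 h stimulation at 37 °C / Control set: IL-6-only high control / Read-out: % activation relative to IL-6 control / Probe or stimulus: Interleukin-6, 33 ng/mL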
STAT3 inh-2 – STAT3 reporter inhibitors, retest of hits, confirmation, U3A cells, luciferase, luminescence; AID 1265, 2008; actives 45% (n = 1,200); inhibition, % at 5.7 µM; IL-6 STAT3 luciferase reporter; cell line lacks STAT1; shares compounds with STAT3 inh-1;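 active = inhibition above the hit cutoff computed for the primary STAT3 screen, cut at about 44% in these data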
NFkB inh STAT3ct – NF-kB reporter inhibitors in human cells, confirmation, counter-screen for STAT3 inhibitor project, cell-based, HEK293T, luciferase, TNF-alpha stimulus | shares compounds with STAT3 inh-1 | TNF-alpha induced | inhibition, % at 5.7 µM | actives 36% (n = 1,200);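 active = inhibition above the mean of solvent-only control wells plus 3 SD, cutoff set per campaign, cut at about 13% in these data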
STAT1 inh 2 – STAT1 reporter inhibitors, IFN-gamma induced, confirmation, counter-screen for STAT3 inhibitor project, cell-based, NIH 3T3, luciferase luminescence. NIH 3T3 STAT1-luciferase reporter. inhibition, % at 5.7 µM. shares compounds with STAT3 inh-1. AID 1317, 2008. actives 27% (n = 1,200);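 active = inhibition above the mean plus 3 SD of solvent-only control wells, limit set per screening run, cut at about 16% in these data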
Hits are given with their value; 0 = inactive; - = no result shown. Most compounds without a hit are left out; they make up all but 4.3% or so of the library.

SMILES	STAT1 activator	STAT1 inh	STAT3 inh-1	STAT3 activator	STAT3 inh-2	NFkB inh STAT3ct	STAT1 inh 2
CC(=O)Nc1ccc(-c2csc(NC(C)c3ccccc3)n2)cc1 (stereo unspecified)	0	0	0	0	-	-	-
Cc1cc(C(F)(F)F)n2ncc(-c3ccc(F)cc3)c2n1	0	0	0	0	-	-	-
C=CC[n+]1c(-c2ccc(C)cc2)csc1Nc1ccc(NC(C)=O)cc1	0	0	63	0	52	18	0
CCOC(=O)c1ccc(N2C(=O)C3C(/C=C/c4ccccc4)OC4(C(=O)c5ccccc5C4=O)C3C2=O)cc1 (stereo unspecified)	0	0	0	0	-	-	-
CN(C)c1ccc(-c2nc3ccccc3n2C)cc1	0	0	77	0	0	0	0
Cc1ccc(Cl)cc1N1CCN(C(=O)CSc2nnc3n2C(C)(C)Cc2ccccc2-3)CC1	0	0	81	0	72	15	17
COc1cc2ncnc(NCc3ccc(C)cc3)c2cc1OC	0	0	0	0	-	-	-
Cn1nccc1C(=O)Oc1ccc(/C=N/NC(=O)c2ccccc2O)cc1	0	0	0	0	-	-	-
CCn1c(-c2ccc(N(C)C)cc2)nc2ccccc21	0	0	44	0	0	0	0
COc1cccc(-c2nc3ccccc3s2)c1O	0	0	44	0	0	0	0
COc1ccc(CN(C)C(C)C(=O)Nc2ccc(S(=O)(=O)N3CCCC3)cc2)c(OC)c1OC (stereo unspecified)	0	0	45	0	0	0	18
COc1ccc(S(=O)(=O)N2Cc3ccccc3CC2C(=O)Nc2nccs2)cc1OC (stereo unspecified)	0	0	0	0	-	-	-
c1ccc2oc(C3=NNC(=NC4CC4)SC3)cc2c1	0	0	57	0	0	0	0
Cc1nc2ccc(NC(=O)c3cc(S(=O)(=O)N(C)c4ccccc4)ccc3Cl)cc2s1	0	0	55	0	64	26	27
CCOC(=O)Cc1c(C)nc2c(-c3cccc(Br)c3)cnn2c1C	0	0	0	0	-	-	-
COc1ccc(N(C(=O)CCl)C(C(=O)NCCc2ccccc2)c2cccs2)cc1Cl (stereo unspecified)	0	0	91	0	104	0	20
O=C(NCc1cccnc1)c1c[nH]c2cc3c(cc2c1=O)OCCO3	0	0	60	0	0	0	0
Cc1ccc(C)c(NC(=O)C2CCCN2S(=O)(=O)c2ccc3c(c2)n(C)c(=O)c(=O)n3C)c1 (stereo unspecified)	0	0	0	0	-	-	-
Cn1c(=O)oc2cc(S(=O)(=O)N3CCCC(C(=O)N4CC=C(c5ccccc5)CC4)C3)ccc21 (stereo unspecified)	0	0	56	0	44	0	0
Clc1ccc2ncc(-c3nnnn3-c3ccccc3)c(-c3ccccc3)c2c1	0	0	61	0	44	0	0
CC(C)n1c(NCCc2ccccc2)nc2c1c(=O)n(C)c(=O)n2C	0	0	45	0	0	0	32
Cc1cc2ncc(-c3ncc(C(F)(F)F)cc3Cl)cn2n1	0	0	64	0	0	0	0
CCCCN1C(=O)c2ccc(C(=O)NC3=NCCS3)cc2C1=O	0	0	0	0	-	-	-
Oc1ccc(O)c(Cc2nc3ccccc3s2)c1	0	0	0	0	-	-	-
Cn1c(=O)oc2cc(S(=O)(=O)N3CCCC(C(=O)NC4CCCc5ccccc54)C3)ccc21 (stereo unspecified)	0	0	81	0	75	34	0
SMILES	STAT1 activator	STAT1 inh	STAT3 inh-1	STAT3 activator	STAT3 inh-2	NFkB inh STAT3ct	STAT1 inh 2
CCOC(=O)CSc1nc2cc3c(cc2cc1C)OCO3	0	0	0	0	-	-	-
CCOC(=O)CNC(=S)N1CCn2c(nc3ccccc32)C1	0	0	0	0	-	-	-
NC(=O)c1ccccc1N/C=C/C(=O)c1ccc(Cl)cc1	0	0	60	0	0	0	0
CC1CC(C)(C)Nc2ccc(OC(=O)c3ccco3)cc21 (stereo unspecified)	0	0	62	0	0	25	0
COc1ccc(C2(CNC(=O)c3cccc([N+](=O)[O-])c3)CCOCC2)cc1	0	0	0	0	-	-	-
CCC(=O)Nc1cc2nn(-c3ccc(C)cc3)nc2cc1C	0	0	82	0	51	14	0
CCC(=O)Nc1cc2nn(-c3ccc(OC)cc3)nc2cc1C	133	0	44	0	0	0	0
O=C(Nc1ccccc1)Nc1ccc(C(=O)N2CCCC2)cc1	0	0	45	0	0	0	0
Cc1[nH]nc(SCC(=O)N(C)c2ccccc2)c1[N+](=O)[O-]	0	0	0	0	-	-	-
Cc1cc(C)nc(Nc2n[nH]c(-c3ccccc3Br)n2)n1	0	0	0	0	-	-	-
O=C1c2ccccc2C(=O)N1CCSc1nncs1	0	0	0	0	-	-	-
Cc1cc(Br)ccc1OCC(=O)NNC(=O)c1cnccn1	0	0	0	0	-	-	-
CN1\C(=C/C=C/C=C/C=[N+](C)C)C(C)(C)c2ccccc21	0	0	54	0	0	0	29
CC(C)C(=O)Nc1ccc2nn(-c3ccccc3)nc2c1	0	0	48	0	0	0	0
Cc1nn2cc(-c3ncc(C(F)(F)F)cc3Cl)cnc2c1Br	129	0	47	0	47	0	0
CCCCN1C(=O)/C(=C/C=C2\Oc3ccccc3N2CC)SC1=S	0	0	0	0	-	-	-
Cc1ccc(NC(=O)Cn2nnc3ccccc32)cc1	0	0	0	0	-	-	-
Cc1cccc(N/C(N)=N/c2nc(C)c(Cc3ccccc3)c(=O)[nH]2)c1	0	0	0	0	-	-	-
Cc1ccc(C(=O)/C=C/Nc2ccccc2C(N)=O)cc1	0	0	76	0	0	0	0
CCOC(=O)CSc1n[nH]c(NC(=O)NC(C)C)n1	0	0	0	0	-	-	-
O=C(Nc1ccn(Cc2ccccc2F)n1)c1ccc(COc2ccccc2Cl)cc1	0	0	46	0	46	0	0
COc1cccc(N(C(=O)CCl)C(C(=O)NCCc2ccccc2)c2cccs2)c1 (stereo unspecified)	0	0	63	0	95	22	25
CC(C)(C)C(=O)Nc1cccc(-c2nc3ccccc3c(=O)o2)c1	0	0	0	0	-	-	-

Bioassay records: PubChem, The Scripps Research Institute Molecular Screening Center
